Key:
hA3AR = target: T1, hA3AR (Homo sapiens, UniProt P0DMS8); experiment: cAMP functional assay at the hA3AR expressed in CHO cells; assay type: cell-based; details: for functional behaviour at hA3AR: cAMP assay, CHO cells; for Emax at 10 µM: CHO, read-out: maximal stimulation of cAMP formation / % activation relative to the full agonist 16 (= 100%)
T1 sequence (P0DMS8 1-318): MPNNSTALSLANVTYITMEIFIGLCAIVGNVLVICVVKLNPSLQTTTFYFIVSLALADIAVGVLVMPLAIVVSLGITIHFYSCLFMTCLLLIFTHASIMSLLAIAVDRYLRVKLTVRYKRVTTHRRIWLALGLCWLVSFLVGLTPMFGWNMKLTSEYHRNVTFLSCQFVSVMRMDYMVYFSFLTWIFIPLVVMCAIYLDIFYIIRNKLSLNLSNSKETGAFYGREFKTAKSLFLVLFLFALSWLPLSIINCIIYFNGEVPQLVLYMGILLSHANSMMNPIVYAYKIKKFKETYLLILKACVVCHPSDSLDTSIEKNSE
In short: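 Recombinant hA3AR-CHO cells, plated 24 h, washed with DMEM/50 mM HEPES pH 7.4. Treated with agonists and/or test compound plus rolipram (10 μM) and adenosine deaminase (3 units/mL); forskolin (10 μM) added at 45 min, incubation continued 15 min. Lysed with ice-cold 0.1 M HCl. cAMP quantified by PKA competition with [3H]cAMP (2 nM), GF/C filtration, scintillation, against cAMP standard curve. Mean ± SEM.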

hA2AAR = hA2AAR (Homo sapiens, UniProt P29274); experiment: Radioligand binding at hA2AAR; details: 4a versus truncated 4′-thioadenosine derivative 2
A1, A2A, and A3ARs = details: read-out: EC50 for activation of A1, A2A, and A3ARs; ref [5]; cited from earlier work
A2BAR = details: read-out: EC50 for activation of A2BAR; ref [5]; cited from earlier work

Chain of hA2AAR (P29274 whole entry, the tested form may be a part): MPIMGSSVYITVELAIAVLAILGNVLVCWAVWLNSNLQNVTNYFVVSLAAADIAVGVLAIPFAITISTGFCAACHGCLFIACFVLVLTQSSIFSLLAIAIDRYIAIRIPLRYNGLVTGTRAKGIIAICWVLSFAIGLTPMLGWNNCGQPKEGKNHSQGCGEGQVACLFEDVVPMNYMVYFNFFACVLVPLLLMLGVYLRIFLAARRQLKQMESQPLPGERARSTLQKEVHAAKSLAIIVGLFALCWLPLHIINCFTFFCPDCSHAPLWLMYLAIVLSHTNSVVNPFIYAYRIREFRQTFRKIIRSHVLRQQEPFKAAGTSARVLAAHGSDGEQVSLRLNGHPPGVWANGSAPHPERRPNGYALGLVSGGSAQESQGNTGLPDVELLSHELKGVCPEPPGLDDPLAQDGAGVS

SMILES | functional behaviour at hA3AR (hA3AR) | Emax at 10 µM (hA3AR) [%] | further results
CCCCC#Cc1nc(NCc2cccc(Cl)c2)c2ncn([C@H]3[C@H](O)[C@H](O)[C@@H]4C[C@@H]43)c2n1 [4h, (1R,2R,3S,4R,5S)-4-(6-(3-Chlorobenzylamino)-2-(hex-1-ynyl)-9H-purin-9-yl)bicyclo[3.1.0] hexane-2,3-diol] | antagonists | – | –
CCCCC#Cc1nc(N)c2ncn([C@H]3[C@H](O)[C@H](O)[C@@H]4C[C@@H]43)c2n1 [4a, (1R,2R,3S,4R,5S)-4-(6-Amino-2-(hex-1-ynyl)-9H-purin-9-yl)bicyclo[3.1.0]hexane-2,3-diol] | – | – | fold less potent than 2 in binding affinity at the hA2AAR (hA2AAR): 14 fold and ≈ 14 fold
CCCCC#Cc1nc(NCc2cccc(Br)c2)c2ncn([C@H]3[C@H](O)[C@H](O)[C@@H]4C[C@@H]43)c2n1 [4g, (1R,2R,3S,4R,5S)-4-(6-(3-Bromobenzylamino)-2-(hex-1-ynyl)-9H-purin-9-yl)bicyclo[3.1.0]hexane-2,3-diol] | antagonists | – | –
CCCCC#Cc1nc(NC2CCCC2)c2ncn([C@H]3[C@H](O)[C@H](O)[C@@H]4C[C@@H]43)c2n1 [4e, (1R,2R,3S,4R,5S)-4-(6-(Cyclopentylamino)-2-(hex-1-ynyl)-9H-purin-9-yl)bicyclo[3.1.0]hexane-2,3-diol] | partial agonists | 27.1 ± 14.6 | –
CCCCC#Cc1nc(NC2CC2)c2ncn([C@H]3[C@H](O)[C@H](O)[C@@H]4C[C@@H]43)c2n1 [4d, (1R,2R,3S,4R,5S)-4-(6-(Cyclopropylamino)-2-(hex-1-ynyl)-9H-purin-9-yl)bicyclo[3.1.0]hexane-2,3-diol] | partial agonists | 19.8 ± 4.6 | –
CCCCC#Cc1nc(NCc2cccc(I)c2)c2ncn([C@H]3[C@H](O)[C@H](O)[C@@H]4C[C@@H]43)c2n1 [4f, (1R,2R,3S,4R,5S)-4-(6-(3-Iodobenzylamino)-2-(hex-1-ynyl)-9H-purin-9-yl)bicyclo[3.1.0]hexane-2,3-diol] | antagonists | – | –
CCCCC#Cc1nc(NCc2cccc(F)c2)c2ncn([C@H]3[C@H](O)[C@H](O)[C@@H]4C[C@@H]43)c2n1 [4i, (1R,2R,3S,4R,5S)-4-(6-(3-Fluorobenzylamino)-2-(hex-1-ynyl)-9H-purin-9-yl)bicyclo[3.1.0] hexane-2,3-diol] | partial agonists | 18.9 ± 7.5 | –
CCCCC#Cc1nc(NCC)c2ncn([C@H]3[C@H](O)[C@H](O)[C@@H]4C[C@@H]43)c2n1 [4c, (1R,2R,3S,4R,5S)-4-(6-(ethylamino)-2-(hex-1-ynyl)-9H-purin-9-yl)bicyclo[3.1.0]hexane-2,3-diol] | partial agonists | 15.5 ± 6.7 | –
CCCCC#Cc1nc(NC)c2ncn([C@H]3[C@H](O)[C@H](O)[C@@H]4C[C@@H]43)c2n1 [4b] | partial agonist | – | –

— article PMC3954500 (Journal of Medicinal Chemistry, 2014)
